Hits are enriched below; roughly 3.5% of the tested compounds scored in any of these assays.
RGS4 act: RGS4 potentiation or activation. hit rate 0.92% among 310,000. HEK293 M3R/inducible RGS4, carbachol calcium flux Fluo4; stronger effect = lower value. B-score at 10 µM;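 active = B-score of the integrated calcium signal more than 4 SD below the library mean, with starting fluorescence not abnormally high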;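 also: negative B-score means reduced calcium response which marks RGS4 activation or potentiation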
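Detection: kinetic calcium fluorescence imaging with Fluo4-AM dye, 2 µM / Material: HEK293 cells with stable M3R and inducible RGS4 / Schedule: recording 10 s baseline at 1 Hz, 100 s post-agonist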
MrgX1 ag: agonists of human MrgX1 receptor. Q96LB2. MrgX1-HEK293 cells, Fluo-4 calcium fluorescence, agonist mode; stronger effect = higher value. B-score at 10 µM. hit rate 0.44% among 310,000. AID 588627;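 active = calcium response B-score plate-corrected fluorescence ratio at least 3 library SD, with starting fluorescence B-score inside 5 SD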
Target sequence (Q96LB2 whole entry, looked up): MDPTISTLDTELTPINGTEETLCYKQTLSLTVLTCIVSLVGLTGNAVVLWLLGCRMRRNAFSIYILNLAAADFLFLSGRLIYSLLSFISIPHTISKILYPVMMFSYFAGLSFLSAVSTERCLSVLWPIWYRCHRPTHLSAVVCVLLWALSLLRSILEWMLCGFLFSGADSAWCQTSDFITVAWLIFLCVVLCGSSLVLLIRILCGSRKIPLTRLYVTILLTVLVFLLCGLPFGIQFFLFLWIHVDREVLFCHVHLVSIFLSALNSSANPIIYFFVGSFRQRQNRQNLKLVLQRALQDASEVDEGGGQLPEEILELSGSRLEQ
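Assay system: MrgX1-expressing HEK293 cells / Amount: fifteen thousand cells per well / Doses: test compound in the initial addition of three / Timing: cells plated overnight, dye loaded 0.5 h 37 °C, 0.5 h room temperature / Technique: kinetic calcium dye fluorescence, Fluo-4 NW / Control set: positive and negative controls per plate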
MrgX1 PAM: allosterically activates human MrgX1 receptor signaling; MrgX1-HEK293, Fluo-4 calcium flux, FDSS; stronger effect = higher value; B-score at 10 µM; hit rate 0.63% among 310,000;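 active = plate-corrected calcium response at least 3 library SD above typical, normal starting fluorescence, not activating the receptor alone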;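 also: compound read alongside a low EC10 to EC30 dose of BAM8-22 agonist; peak minus trough fluorescence over baseline measured at the second addition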
MrgX1 antag: antagonists of human MrgX1 receptor | MRGX1-HEK293 calcium flux, Fluo-4, BAM8-22 antagonism; stronger effect = lower value | B-score at 10 µM | hit rate 1.3% among 310,000;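 active = calcium-response B-score plate-corrected more than 3 library SD below zero, starting fluorescence within 5 deviations, no agonist response on first addition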;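 also: peak minus trough fluorescence over baseline after final BAM8-22 challenge near maximal dose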
RGS4 block: inhibitors of human RGS4. P49798. HEK293 M3R/RGS4 inducible, Fluo-4 calcium flux; stronger effect = higher value; triggered by carbachol at its EC20. B-score at 10 µM. hit rate 0.45% among 310,000. AID 463165;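 active = B-score, a plate-corrected calcium signal, over three deviations above library mean, with baseline fluorescence within five deviations of library mean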;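 also: RGS4 expression induced by doxycycline in cells with stable M3 receptor; B-score is computed from the integrated fluorescence ratio over baseline after carbachol; higher B-score means a larger calcium signal and so more RGS4 inhibition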
MrgX1 PAM conf: human MrgX1 positive allosteric modulation, re-confirmation | activation (ratio percentage), % at 10 µM | shares compounds with MrgX1 PAM | hit rate 13% among 1,200 | MrgX1-HEK293, Fluo-4 calcium fluorescence, FDSS | AID 602413;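 active = ratio at least 3 SD above the weak peptide control, stable starting fluorescence, no direct agonism earlier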;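 also: compound followed by low BAM8-22 agonist challenge near EC20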
HEK293 Ca flux: counter-screen for MrgX1 antagonists: effect in parental HEK293 cells. shares compounds with MrgX1 antag. Fluo-4 calcium fluorescence, FDSS. fluorescence ratio F(max-min)/F0 at 10 µM. hit rate 2% among 4,000;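 active = duplicate-averaged calcium fluorescence ratio at least three times the standard deviation of buffer wells, a nonspecific response in parental cells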
HEK293 Ca counter: counter-screen for MrgX1 allosteric activators: effect in parental HEK293 cells; AID 624114; hit rate 0.4% among 4,000; parental HEK293 calcium flux, Fluo-4 fluorescence ratio; stronger effect = higher value; shares compounds with MrgX1 antag; fluorescence ratio F(max-min)/F0 at 10 µM;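 active = calcium fluorescence ratio, averaged over duplicates, at least 3 SD of the buffer-well ratio, meaning a nonspecific response in receptor-free cells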;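 also: untransfected parental HEK293 lacking MrgX1 used as counterscreen for MrgX1 allosteric activators; fluorescence change taken during the second addition on a kinetic imager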
HEK293 Ca cntr2: activity in parental HEK293 cells lacking MrgX1 receptor; hit rate 8.7% among 4,000; fluorescence ratio F(max-min)/F0 at 10 µM; Fluo-4 calcium fluorescence (FDSS); stronger effect = higher value; shares compounds with MrgX1 antag; AID 624115;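 active = calcium fluorescence ratio at least three times the spread of buffer wells, meaning a non-specific response in parental cells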
* marks the source's active call; other numbers are inactive results; i = inactive; nt = not tested or not shown.

SMILES	RGS4 act	MrgX1 ag	MrgX1 PAM	MrgX1 antag	RGS4 block	MrgX1 PAM conf	HEK293 Ca flux	HEK293 Ca counter	HEK293 Ca cntr2
COc1ccc(-c2cn[nH]c2-c2ccc(OC)cc2O)cc1	i	i	16.4*	i	i	12.4%*	i	i	i
Cc1ccc(CNC(=O)C(NS(=O)(=O)c2cccs2)C(C)C)cc1 (stereo not given)	i	i	i	i	i	nt	nt	nt	nt
CC(C)CC(C(=O)NC(C)(C)C)N(CC1CCCO1)C(=O)c1snc(C(N)=O)c1N (stereo not given)	i	i	i	i	i	nt	nt	nt	nt
Cc1cnc(C(=O)NC2CC(C)(C)Cc3c2cnn3-c2cccc(F)c2)cn1 (stereo not given)	i	i	7.81*	i	i	i	i	i	i
CC1C(=O)N(Cc2ccccc2F)c2ccccc2N1C(=O)c1c(F)cccc1F (stereo not given)	i	i	9*	i	i	i	i	i	i
O=C(Cc1c(F)cccc1Cl)Nc1nc2ccccc2s1	i	i	21.4*	i	i	i	i	i	i
Cc1ccccc1CC1(CO)CCCN(C(=O)c2ccc(F)cc2)C1 (stereo not given)	i	i	10.4*	i	i	i	i	i	i
Nc1ccc(Oc2ccc(F)cc2)nc1	i	i	i	i	i	nt	nt	nt	nt
NNc1nc(-c2ccccc2)nc(-c2ccccc2)c1Br	i	i	i	i	i	nt	nt	nt	nt
CN1C(=O)CSC1=NC12CC3CC(CC(C3)C1)C2	i	i	8.17*	i	i	i	i	i	i
COc1ccccc1CNC(=O)C1CCC(CNc2c(N3CCC(C)CC3)c(=O)c2=O)CC1 (stereo not given)	i	i	6.6*	i	i	i	i	i	i
COc1ccc(Br)cc1C(=O)Nc1cccc(NC(=O)c2ccco2)c1	i	i	i	i	i	nt	nt	nt	nt
O=c1c2ccccc2nc(COc2ccccc2)n1/N=C/c1c[nH]c2ccccc12	i	i	i	i	i	nt	nt	nt	nt
CN(C)CCNC(=S)Nc1ccccc1Cl	i	i	i	i	i	nt	nt	nt	nt
CCc1cccc(NC(=O)c2ccc(NS(=O)(=O)c3c(C)noc3C)cc2)c1	i	i	15.4*	i	i	15.0%*	i	i	i
COc1ccc2nc(NC(=S)N(C)C)sc2c1	i	i	11.9*	i	i	i	i	i	i
Cc1nn(-c2ccccc2)c(C)c1/C=N/NC(=O)c1ccccc1O	i	i	i	i	i	nt	nt	nt	nt
COc1ccccc1CCNC(=O)CSc1ccc(-c2cccs2)nn1	i	i	7.93*	i	i	i	i	i	i
COc1ccc(C2=CC(c3c(C)nn(-c4ccccc4)c3Cl)n3nnnc3N2)cc1OC (stereo not given)	nt	i	6.98*	i	nt	i	i	i	i
CCn1ncc(Br)c1C(=O)Nc1ccc(F)c([N+](=O)[O-])c1	i	i	i	i	i	nt	nt	nt	nt
Cn1c(=O)c2c(nc(N3CCCCCC3)n2Cc2cccc3ccccc23)n(C)c1=O	i	i	7.47*	i	i	i	i	51.2*	i
Cc1cccc2cc(CN(C(=O)c3cnccn3)C3CCCCC3)c(Cl)nc12	i	i	20.3*	i	i	i	i	i	i
CN(C)CCNC(=O)Cn1nc(C(F)F)cc1C1CC1	i	i	i	i	i	nt	nt	nt	nt

Bioassay records from PubChem BioAssay.
